The list is not random: actives were taken first. Their share in the collection is about 3.1%.
rRNA inh HTS = reduced GFP signal of wild-type E. coli, primary screen, bacterial rRNA inhibitor project, GFP/RFP fluorescence, OD600, single point; GFP signal change (wild-type ribosome), % (test concentration not listed); hit rate 1.6% among 350,000; AID 720706, 2013; E. coli WT GFP vs humanized-ribosome RFP mutants, 24 h; hits give low values; DMSO median 0, no signal -100;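 active = significant combined selectivity score with lowered wild-type GFP, culture density cut under 30%, mutant RFP and density less affected; inactive = any of these conditions unmet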
Cneo AK release = Cryptococcus neoformans cell lysis inducers, primary screen, AK release luminescence, single concentration; C. neoformans lysis, adenylate kinase release luminescence, 4 h; normalised: neutral wells 0, clomiphene wells 100; lysis activity, % at 15 µM; hit rate 0.2% among 360,000; AID 651654, 2012;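 active = mean lysis activity across replicates of at least 80%, whatever share of replicates individually reach that level; inactive = mean lysis activity below 80%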
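Material: C. neoformans cells | Amount: Yeast cell density of 5 × 10^6 cells/mL | Medium: Fresh YPD growth medium | Dosing: Single dose | Times: Static 4 h at 37 °C with compound, 1 h detection | Detection: AK luminescence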
HIV Env fusion = inhibitors of HIV-1 Env-driven cell-cell fusion, primary screen, HeLa-JRFL effector, CEM21 target cells, luciferase | inhibition, % at 12.3 µM | AID 651610, 2012 | hit rate 1.1% among 360,000;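 active = mean replicate inhibition score of at least 50 and every replicate individually at or above 50; inconclusive = only one of the two criteria met; inactive = mean below 50 and not all replicates reaching 50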;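 note: 0% = plate neutral controls and 100% = maraviroc near 300 nM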
GSIS activator = GLuc luminescence reporter in INS-1E cells, primary screen for activators of glucose-dependent secretion of insulin; INS-1E GLuc reporter insulin secretion, 2-3 h; activation, % at 16.6 µM; hit rate 0.61% among 370,000; AID 743287, 2014;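 active = lowest replicate activation of at least 40%, so every replicate reaches that level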;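 note: 0% = median of neutral control wells and 100% = median of IBMX positive control wells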
F508del corr = F508del CFTR correction, initial screen, CFBE line, single point; CFBE cells, YFP halide quenching; stimulated with forskolin plus potentiator P3; % fluorescence drop versus neutral controls; activity (quench increase), % at 7.58 µM; hit rate 0.36% among 350,000; AID 720511, 2013;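 active = mean added fluorescence quench of at least 8% versus neutral control, with both replicates also reaching 8%; inconclusive = only one of the mean or replicate conditions met; inactive = mean below 8% and not both replicates reaching 8%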;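 note: cells transiently co-express mutant CFTR-F508del with the halide-sensitive YFP; corrector assay measuring rescue of mutant channel to the surface after 24 h compound exposure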
miR122 inh = miR-122 Renilla sensor signal increase in Huh7, primary screen, miR-122 inhibitor project, cell-based, single point, plate reader; Huh7 miR-122 Renilla luciferase sensor, 48 h; neutral wells = 0, positive control = 100; activation (reporter increase), % at 12.5 µM; hit rate 0.3% among 340,000;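 active = mean replicate activation score at least 90 and every replicate individually at or above 90; inconclusive = only one of the two criteria met; inactive = neither criterion met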;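 note: higher luciferase means less miR-122 activity so hits act as miR-122 inhibitors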
Starred values were filed as active, the others as inactive; ? = inconclusive; / = no result given; [ ] = dose if it differs, or a comment.

SMILES	rRNA inh HTS	Cneo AK release	HIV Env fusion	GSIS activator	F508del corr	miR122 inh
COc1ccccc1NC(=O)CN1CCC(c2nc3ccc(C)cc3[nH]2)CC1	-26*	-2	7	-2	-1	7
COc1cc2c(c(OC)c1OC)C(c1ccc(O)cc1)CC(=O)O2 (centres undefined)	-3	2	23	18	-1	0
O=C(C[C@H]1CC[C@H](NS(=O)(=O)c2cccc(F)c2)[C@H](CO)O1)NCc1ccc2c(c1)OCO2	3	-8	10[16.7 µM]	4	3	/
CO[C@@H]1CN(C)C(=O)c2cc(NC(=O)C3CC3)ccc2OC[C@@H](C)N(CCc2ccccc2)C[C@@H]1C	0	-1	-11[16.7 µM]	1	0	2[16.7 µM]
COc1ccc(C)cc1S(=O)(=O)Nc1ccc(F)cc1	/	2	-48	/	/	113*
CC(C)OC(=O)c1nn2c(C(F)(F)F)cc(-c3ccc(Br)o3)nc2c1Br	/	/	23	157*	/	/
COC(=O)C1=C(C)N(Cc2ccc(C(F)(F)F)cc2)C(=NCC2CC2)NC1c1ccccc1 (centres undefined)	-56	/	-33	60*	-1	/
C[C@@H]1CC2=C(C(=O)OC(C)(C)O2)[C@H](c2ccc(Cl)cc2)O1	15	/	-12	52*	0	/
C[C@H]1CN([C@@H](C)CO)S(=O)(=O)c2ccc(C#CCN(C)C)cc2O[C@@H]1CN(C)C(=O)Nc1ccccc1F	-2	46	-17[16.7 µM]	1	0	16[16.7 µM]
CCc1ccc(/C=C\C(=O)N2CCCC2)cc1	-19*	-1	-27	0	/	-1
Nc1nc(Cl)cc(N2CCC(c3cc(-c4ccc(Cl)cc4)n[nH]3)CC2)n1	-51	38	/	-35	8	1
CCC1(c2ccc(F)cc2)NC(=O)N(CC(=O)Nc2ccc(-c3nc4ccc(C)cc4s3)cc2)C1=O (centres undefined)	/	-3	-94	1	5	271*
CCCNC(=O)N1CC2(CCN(Cc3ccc(F)cc3)CC2)c2c([nH]c3cc(OC)ccc23)[C@H]1CO	-2	/	/	-10	/	/
Cc1ccc2c(c1)-c1c(ssc1=S)C(C)(C)N2C(=O)CSC1=NCCS1	-26*	-5	/	5	2	-3
COc1ccc(S(=O)(=O)N[C@@H]2CC[C@H](CCn3cc(C(C)C)nn3)O[C@@H]2CO)cc1	0	-3	-11[16.7 µM]	1	-1	1[16.7 µM]
C=CCc1ccc(OCCCCN2CCC(C)CC2)c(OC)c1	/	/	-19	46	/	/
CCS(=O)(=O)N1CC(=O)N2[C@H](CO)[C@@H](c3ccc(C#CC4CCCC4)cc3)[C@H]2C1	3	/	/	-4	2	/
C[C@H](CO)N1C[C@H](C)[C@@H](CN(C)Cc2ccc(F)cc2)Oc2ncc(C3=CCCC3)cc2C1=O	-4	6	20[16.7 µM]	8	0	4[16.7 µM]
CC(=O)Nc1ccc(NC(=O)C(C)OC(=O)/C=C/c2cn(-c3ccccc3)nc2-c2cccnc2)cc1 (centres undefined)	/	/	-13	392*	/	/
CC(C)NC(=O)OC[C@H]1O[C@H](C#Cc2ccc(C(C)(C)C)cc2)C=C[C@H]1O	0	/	-16	64*	2	/
O=C(COC(=O)/C=C/c1ccc(Cl)cc1)Nc1cccc(S(=O)(=O)NC2=NCCCCC2)c1	-20*	-1	/	-1	-3	-7
O=C(Cn1nc(C(F)F)cc1C(F)F)NNC(=S)Nc1ccc(F)cc1	/	1	-26	-6	/	9
COC(=O)c1ccc(/C=N/OCC(=O)NC2CCCC(C)C2C)cc1 (centres undefined)	/	1	39	/	/	30
CO[C@@H](CN(C)C(=O)C1CCOCC1)[C@@H](C)CN(C(=O)Nc1ccc(C(F)(F)F)cc1)[C@@H](C)CO	-58	-2	/	-16	-1	/
O=C(CSc1ncnc2[nH]ncc12)Nc1cccc(Oc2ccccc2)c1	-43*	-2	15	2	0	-4
SMILES	rRNA inh HTS	Cneo AK release	HIV Env fusion	GSIS activator	F508del corr	miR122 inh
NS(=O)(=O)c1ccc(Oc2ccc(S(N)(=O)=O)cc2)cc1	12	/	-10	11	2	/
O=C(CSc1nc(-c2ccco2)cc(C(F)(F)F)n1)Nc1ccc2c(c1)CCC2	/	1	/	/	/	7
CO[C@@H](C(=O)N(C)C[C@H]1OCc2ccccc2-c2c(n(C)c3ccccc23)C(=O)N([C@@H](C)CO)C[C@@H]1C)c1ccccc1	0	57	55*[16.7 µM]	-7	0	/
C[C@@H]1CCCCO[C@@H](CN(C)Cc2ccc(C(F)(F)F)cc2)[C@@H](C)CN([C@@H](C)CO)C(=O)c2cc(NC(=O)Nc3ccc(C(F)(F)F)cc3)ccc2O1	3	46	27[16.7 µM]	0	1	-5[16.7 µM]
CCCCNS(=O)(=O)c1ccc2nc(SCC(=O)c3ccccc3OC)[nH]c2c1	-45*	0	/	-22	-4	?
CC(C)(C)C1CCc2c(sc(NC(=O)c3cccs3)c2C(N)=O)C1 (centres undefined)	/	2	/	45*	/	52
CN1C(=O)c2cc(NS(=O)(=O)c3cccc(F)c3)ccc2OC[C@H]2O[C@@H](CC(=O)N3CCc4ccccc4C3)CC[C@@H]21	-7	/	10[16.7 µM]	-9	-3	0[16.7 µM]
CCn1nnc(NC(=O)c2sc3ccccc3c2Cl)n1	/	33	/	43*	/	-5
CCN(Cc1ccccc1)c1ccc(/C=N/N2CCOCC2)cc1	-22*	/	-15	-3	0	/
COc1ccc([C@@H]2C/C=C\C[C@H](c3ccc(F)cc3)NC(=O)CCC(=O)N2)c(OC)c1	-5	/	/	-6	/	/
